# Measurements: ChEMBL document CHEMBL1149351, “4-Amino-2-alkyl-butyramides as small molecule CCR2 antagonists with favorable pharmacokinetic properties” (Bioorg Med Chem Lett, 2006)
# Tests used:
# [1] = target: T1, C-C chemokine receptor type 2 (Homo sapiens, UniProt P41597); experiment: Inhibition of [125I]MCP-1 binding to human CCR2b expressed in CHO cells at 1 uM; format: cell-based
# Target sequence in this assay (P41597 whole entry, looked up): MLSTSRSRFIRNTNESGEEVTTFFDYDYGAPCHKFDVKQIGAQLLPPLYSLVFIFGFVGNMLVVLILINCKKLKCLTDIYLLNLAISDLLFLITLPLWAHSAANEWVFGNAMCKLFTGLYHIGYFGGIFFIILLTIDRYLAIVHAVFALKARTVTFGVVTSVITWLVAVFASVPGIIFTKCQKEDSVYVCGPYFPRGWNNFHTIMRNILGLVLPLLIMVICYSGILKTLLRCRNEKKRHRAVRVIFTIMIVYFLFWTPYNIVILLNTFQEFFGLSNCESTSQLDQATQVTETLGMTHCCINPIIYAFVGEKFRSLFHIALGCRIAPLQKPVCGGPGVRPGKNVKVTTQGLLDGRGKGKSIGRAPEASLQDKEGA
# [2] = target: T1, C-C chemokine receptor type 2; experiment: Displacement of [125I]MCP-1 from human CCR2b expressed in CHO cells; format: cell-based
# Target sequence in this assay (P41597 whole entry): as the sequence (P41597 whole entry, looked up) above
# [3] = target: T1, C-C chemokine receptor type 2; experiment: Displacement of [125I]MCP-1 from human CCR2b expressed in human monocyte cells; format: cell-based
# Procedure, shortened: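 Human monocytes (5 × 10⁴) incubated with ¹²⁵I-hMCP-1 (20–50 pM; 2200 Ci/mmol) plus varying unlabeled competitor, 60 min at room temperature, in 50 mM HEPES, 5 mM MgCl₂, 1 mM CaCl₂, pH 7.4. Stopped by filtration on PEI-presoaked GF/B filters, washed with 25 mM HEPES pH 7.5/500 mM NaCl, then scintillation counted. Means of at least two separate experiments.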
# Target sequence in this assay (P41597 whole entry): as the sequence (P41597 whole entry, looked up) above
# [4] = target: T1, C-C chemokine receptor type 2; experiment: Inhibition of [125I]MCP-1 binding to human CCR2b expressed in human monocyte cells at 1 uM; format: cell-based
# Procedure, shortened: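 Competition binding on human monocytes (5 × 10⁴ cells) with ¹²⁵I-hMCP-1 (20–50 pM) in 50 mM HEPES, 5 mM MgCl₂, 1 mM CaCl₂, pH 7.4, for 60 min at room temperature. Stopped by filtration through filters presoaked in 0.1% polyethyleneimine, washed with 25 mM HEPES pH 7.5 plus 500 mM NaCl. Bound label read by scintillation counting. Mean of at least two separate experiments.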
# Target sequence in this assay (P41597 whole entry, looked up): as above
# [5] = target: T1, C-C chemokine receptor type 2; experiment: Activity at CCR2b by calcium flux based FLIPR assay in CHO cells; format: functional, cell-based
# Target sequence in this assay (P41597 whole entry): as the sequence (P41597 whole entry, looked up) above
# [6] = target: C-C chemokine receptor type 5 (Homo sapiens) (UniProt P51681); experiment: Inhibition of CCR5 at 1 uM
# C-C chemokine receptor type 5 (Homo sapiens), sequence (P51681 whole entry, looked up): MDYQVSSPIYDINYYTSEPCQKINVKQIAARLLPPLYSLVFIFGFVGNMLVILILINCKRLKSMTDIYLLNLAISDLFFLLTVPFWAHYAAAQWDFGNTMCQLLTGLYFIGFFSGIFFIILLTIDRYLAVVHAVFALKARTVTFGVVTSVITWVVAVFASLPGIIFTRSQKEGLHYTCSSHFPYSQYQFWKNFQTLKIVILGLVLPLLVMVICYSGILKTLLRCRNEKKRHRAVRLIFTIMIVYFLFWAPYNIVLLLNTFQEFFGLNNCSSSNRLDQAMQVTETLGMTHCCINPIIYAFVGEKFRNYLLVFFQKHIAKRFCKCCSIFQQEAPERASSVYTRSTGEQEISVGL
# [7] = test system: Rattus norvegicus; experiment: AUC in Sprague-Dawley rat at 1 mg/kg, iv; format: ADME, organism-based, Plasma; parameters: dose 1 mg/kg, route intravenous; details: in vivo
# [8] = Clearance in Sprague-Dawley rat at 1 mg/kg, iv; format: ADME, organism-based; parameters: dose 1 mg/kg, route intravenous; details: in vivo
# [9] = test system: Rattus norvegicus; experiment: AUC in Sprague-Dawley rat at 3 mg/kg, po; format: ADME, organism-based, Plasma; parameters: dose 3 mg/kg, route oral; details: in vivo
# [10] = target: C-X-C chemokine receptor type 4 (Homo sapiens) (UniProt P61073); experiment: Inhibition of human CXCR4 at 1 uM
# C-X-C chemokine receptor type 4 (Homo sapiens), sequence (P61073 whole entry): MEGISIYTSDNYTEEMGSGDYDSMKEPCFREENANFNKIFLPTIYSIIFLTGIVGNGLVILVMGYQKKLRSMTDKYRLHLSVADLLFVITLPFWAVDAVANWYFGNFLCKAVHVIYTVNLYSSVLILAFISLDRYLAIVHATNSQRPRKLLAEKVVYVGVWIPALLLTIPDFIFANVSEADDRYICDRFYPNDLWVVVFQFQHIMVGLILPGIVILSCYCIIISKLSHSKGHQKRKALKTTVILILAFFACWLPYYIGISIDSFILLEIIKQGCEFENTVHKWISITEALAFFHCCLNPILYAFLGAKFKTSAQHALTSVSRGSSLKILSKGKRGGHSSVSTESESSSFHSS
# [11] = target: T2, C-C chemokine receptor type 1 (Homo sapiens) (UniProt P32246); experiment: Inhibition of human CCR1 at 1 uM
# T2 sequence (whole entry): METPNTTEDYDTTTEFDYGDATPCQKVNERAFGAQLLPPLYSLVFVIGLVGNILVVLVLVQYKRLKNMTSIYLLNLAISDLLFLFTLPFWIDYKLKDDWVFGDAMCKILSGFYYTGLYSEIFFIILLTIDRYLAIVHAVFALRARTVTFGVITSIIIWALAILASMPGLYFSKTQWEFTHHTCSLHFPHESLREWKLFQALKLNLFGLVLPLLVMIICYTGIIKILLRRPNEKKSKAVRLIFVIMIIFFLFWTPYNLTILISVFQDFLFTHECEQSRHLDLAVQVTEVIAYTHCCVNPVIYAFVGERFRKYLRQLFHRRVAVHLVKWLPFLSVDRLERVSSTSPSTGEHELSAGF
# [12] = test system: Rattus norvegicus; experiment: Tmax in Sprague-Dawley rat at 3 mg/kg, po; format: ADME, organism-based; parameters: dose 3 mg/kg, route oral; details: in vivo
# [13] = Cmax in Sprague-Dawley rat at 3 mg/kg, po; format: ADME, organism-based; parameters: dose 3 mg/kg, route oral; details: in vivo
# [14] = Half life in Sprague-Dawley rat at 1 mg/kg, iv; format: ADME, organism-based; parameters: dose 1 mg/kg, route intravenous; details: in vivo
# [15] = Volume of distribution in Sprague-Dawley rat at 1 mg/kg, iv; format: ADME, organism-based; parameters: dose 1 mg/kg, route intravenous; details: in vivo, read-out: Vdss
# [16] = target: C-C chemokine receptor type 8 (Homo sapiens) (UniProt P51685); experiment: Inhibition of CCR8 at 1 uM
# C-C chemokine receptor type 8 (Homo sapiens), sequence (P51685 whole entry): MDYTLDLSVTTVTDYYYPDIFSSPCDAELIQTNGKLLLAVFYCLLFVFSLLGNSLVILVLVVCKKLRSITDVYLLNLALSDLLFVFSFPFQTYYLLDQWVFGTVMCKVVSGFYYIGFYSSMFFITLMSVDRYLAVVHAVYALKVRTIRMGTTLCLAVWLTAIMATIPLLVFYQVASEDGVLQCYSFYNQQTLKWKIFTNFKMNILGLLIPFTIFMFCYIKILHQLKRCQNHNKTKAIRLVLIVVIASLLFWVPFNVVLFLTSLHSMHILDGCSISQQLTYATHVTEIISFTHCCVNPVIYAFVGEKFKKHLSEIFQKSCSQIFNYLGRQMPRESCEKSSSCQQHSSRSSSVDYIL
# [17] = target: T3, C-C chemokine receptor type 3 (Homo sapiens) (UniProt P51677); experiment: Inhibition of human CCR3 at 4 uM
# T3 sequence (whole entry): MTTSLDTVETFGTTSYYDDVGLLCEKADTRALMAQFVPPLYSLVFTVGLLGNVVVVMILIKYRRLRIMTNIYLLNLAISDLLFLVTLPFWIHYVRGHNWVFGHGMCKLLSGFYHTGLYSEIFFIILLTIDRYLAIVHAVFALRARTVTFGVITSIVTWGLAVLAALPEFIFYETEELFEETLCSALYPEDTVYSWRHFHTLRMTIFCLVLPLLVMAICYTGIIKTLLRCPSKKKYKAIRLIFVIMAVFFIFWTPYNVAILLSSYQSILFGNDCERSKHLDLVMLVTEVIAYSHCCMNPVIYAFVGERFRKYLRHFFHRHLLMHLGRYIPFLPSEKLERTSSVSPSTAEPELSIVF
# [18] = test system: Rattus norvegicus; experiment: Oral bioavailability in Sprague-Dawley rat at 3 mg/kg, po; format: ADME, organism-based; details: in vivo
SMILES,IC50 [2] [nM],IC50 [3] [nM],other results
CC(=O)Nc1ncc(S(=O)(=O)NC(CCN2CCC3(C=Cc4ccccc43)CC2)C(=O)NCc2cc(C(F)(F)F)cc(C(F)(F)F)c2)s1 (stereo not drawn),,,inhibition [1]: 45%
CS(=O)(=O)NC(CCN1CCC2(C=Cc3ccccc32)CC1)C(=O)NCc1cc(C(F)(F)F)cc(C(F)(F)F)c1 (stereo not drawn),244,,
CC(O)C(CCN1CC[C@@]2(C=Cc3ccccc32)[C@@H](C)C1)C(=O)NCc1cc(C(F)(F)F)cc(C(F)(F)F)c1 (stereo partly drawn),,48,
COC(=O)C[C@H](CCN1CCC(c2ccccc2)CC1)C(=O)NCc1cc(C(F)(F)F)cc(C(F)(F)F)c1,,,inhibition [1]: 42%
O=C(CCCN1CCC2(C=Cc3ccccc32)CC1)NCc1cc(C(F)(F)F)cc(C(F)(F)F)c1,570,,inhibition [4]: 80%
C[C@H]1CN(CC[C@H](CC2CC2)C(=O)NCc2cc(C(F)(F)F)cc(C(F)(F)F)c2)CC[C@@]12C=Cc1ccccc12,25,9,IC50 [5]: 3 nM
O=C1NCC(C(=O)NC(CCN2CCC3(C=Cc4ccccc43)CC2)C(=O)NCc2cc(C(F)(F)F)cc(C(F)(F)F)c2)N1 (stereo not drawn),525,,
C[C@H]1CN(CCCC(=O)NCc2cc(C(F)(F)F)cc(C(F)(F)F)c2)CC[C@@]12C=Cc1ccccc12,173,93,
O=CNC(CCN1CCC2(C=Cc3ccccc32)CC1)C(=O)NCc1cc(C(F)(F)F)cc(C(F)(F)F)c1 (stereo not drawn),,,inhibition [1]: 25%
CC(C)[C@H](CCN1CCC2(C=Cc3ccccc32)CC1)C(=O)NCc1cc(C(F)(F)F)cc(C(F)(F)F)c1,204,47,
C[C@H]1CN(CC[C@H](C(=O)NCc2cc(C(F)(F)F)cc(C(F)(F)F)c2)c2ccc(F)cc2)CC[C@@]12C=Cc1ccccc12,67,,
C[C@H](CCN1CCC2(C=Cc3ccccc32)CC1)C(=O)NCc1cc(C(F)(F)F)cc(C(F)(F)F)c1,231,37,
C[C@@H](CCN1CCC2(C=Cc3ccccc32)CC1)C(=O)NCc1cc(C(F)(F)F)cc(C(F)(F)F)c1,605,86,
C[C@H]1CN(CC[C@@H](C(=O)NCc2cc(C(F)(F)F)cc(C(F)(F)F)c2)C2CC2)CC[C@@]12C=Cc1ccccc12,80,13,
CC(O)C(CCN1CCC(c2ccc(F)cc2)CC1)C(=O)NCc1cc(C(F)(F)F)cc(C(F)(F)F)c1 (stereo not drawn),,462,
CCC[C@H](CCN1CCC(c2ccccc2)CC1)C(=O)NCc1cc(C(F)(F)F)cc(C(F)(F)F)c1,126,42,
O=C(NCc1cc(C(F)(F)F)cc(C(F)(F)F)c1)[C@@H](CCN1CCC(c2ccc(F)cc2)CC1)C1CC1,280,72,
O=C(NCc1cc(C(F)(F)F)cc(C(F)(F)F)c1)[C@@H](CCN1CCC(c2ccccc2)CC1)C1CC1,285,129,

SMILES,IC50 [2] [nM],IC50 [3] [nM],other results
NC(CCN1CCC2(C=Cc3ccccc32)CC1)C(=O)NCc1cc(C(F)(F)F)cc(C(F)(F)F)c1 (stereo not drawn),,,inhibition [1]: 33%
O=C(NCc1cc(C(F)(F)F)cc(C(F)(F)F)c1)C(CCN1CCC2(C=Cc3ccccc32)CC1)Cc1ccccc1 (stereo not drawn),298,232,
C=CC[C@H](CCN1CCC(c2ccccc2)CC1)C(=O)NCc1cc(C(F)(F)F)cc(C(F)(F)F)c1,642,216,
C[C@H]1CN(CC[C@H](C(=O)NCc2cc(C(F)(F)F)cc(C(F)(F)F)c2)C2CCC2)CC[C@@]12C=Cc1ccccc12,28,12,IC50 [5]: 11 nM
O=C(NCc1cc(C(F)(F)F)cc(C(F)(F)F)c1)C(CCN1CCC2(C=Cc3ccccc32)CC1)C1CC1 (stereo not drawn),69,38,
O=C(NCc1cc(C(F)(F)F)cc(C(F)(F)F)c1)[C@@H](CCN1CCC2(C=Cc3ccccc32)CC1)C1CC1,98,15,
CC(=O)N1CCCC(C(CCN2CCC3(C=Cc4ccccc43)CC2)C(=O)NCc2cc(C(F)(F)F)cc(C(F)(F)F)c2)C1 (stereo not drawn),660,80,
CC[C@H]1CN(CC[C@H](C(=O)NCc2cc(C(F)(F)F)cc(C(F)(F)F)c2)c2ccc(F)cc2)CC[C@@]12C=Cc1ccccc12,437,,
CS(=O)(=O)N1CCCC(C(CCN2CCC3(C=Cc4ccccc43)CC2)C(=O)NCc2cc(C(F)(F)F)cc(C(F)(F)F)c2)C1 (stereo not drawn),783,,inhibition [4]: 70%
CC(C)[C@@H](CCN1CCC2(C=Cc3ccccc32)CC1)C(=O)NCc1cc(C(F)(F)F)cc(C(F)(F)F)c1,349,72,
O=C(NCc1cc(C(F)(F)F)cc(C(F)(F)F)c1)C(CCN1CCC2(C=Cc3ccccc32)CC1)NS(=O)(=O)C(F)(F)F (stereo not drawn),125,,
C=CC[C@H](CCN1CCC2(C=Cc3ccccc32)CC1)C(=O)NCc1cc(C(F)(F)F)cc(C(F)(F)F)c1,193,37,
C[C@H]1CN(CC[C@H](C(=O)NCc2cc(C(F)(F)F)cc(C(F)(F)F)c2)C2CC2)CC[C@@]12C=Cc1ccccc12,14,4,IC50 [5]: 4 nM; inhibition [6]: 38%; AUC [7]: 4.17 µM·h; clearance [8]: 7.36 mL/min/kg; AUC [9]: 4.08 µM·h; inhibition [10]: 8%; inhibition [11]: -5%; Tmax [12]: 4.67 µM; Cmax [13]: 1580 nM; half-life [14]: 4.11 h; Vd [15]: 2.19 L/kg; inhibition [16]: 9%; inhibition [17]: 3%; F [18]: 98%
O=C(NCc1cc(C(F)(F)F)cc(C(F)(F)F)c1)C(CCN1CCC2(C=Cc3ccccc32)CC1)C1CCCCC1 (stereo not drawn),160,73,
O=C(NCc1cc(C(F)(F)F)cc(C(F)(F)F)c1)C(CCN1CCC2(C=Cc3ccccc32)CC1)NS(=O)(=O)c1ccccc1 (stereo not drawn),,,inhibition [1]: 7%
O=C(NCc1cc(C(F)(F)F)cc(C(F)(F)F)c1)C(CCN1CCC2(C=Cc3ccccc32)CC1)NS(=O)(=O)c1cccs1 (stereo not drawn),,,inhibition [1]: 20%
COC(=O)C[C@@H](CCN1CCC(c2ccccc2)CC1)C(=O)NCc1cc(C(F)(F)F)cc(C(F)(F)F)c1,,,inhibition [1]: 38%
COC(=O)NC(CCN1CCC2(C=Cc3ccccc32)CC1)C(=O)NCc1cc(C(F)(F)F)cc(C(F)(F)F)c1 (stereo not drawn),805,,
